A selection: hits, their analogues and other compounds. The true share with any hit is near 4.3%.
PREPL inh = inhibits the human prolyl oligopeptidase-like enzyme. Q4J6C6. recombinant PREPL, fluorescence polarization activity-based probe. inhibition, % at 5.96 µM. 0.68% of 320,000 active; in the data active = inhibition above about 43%
Target sequence (Q4J6C6 whole entry, looked up): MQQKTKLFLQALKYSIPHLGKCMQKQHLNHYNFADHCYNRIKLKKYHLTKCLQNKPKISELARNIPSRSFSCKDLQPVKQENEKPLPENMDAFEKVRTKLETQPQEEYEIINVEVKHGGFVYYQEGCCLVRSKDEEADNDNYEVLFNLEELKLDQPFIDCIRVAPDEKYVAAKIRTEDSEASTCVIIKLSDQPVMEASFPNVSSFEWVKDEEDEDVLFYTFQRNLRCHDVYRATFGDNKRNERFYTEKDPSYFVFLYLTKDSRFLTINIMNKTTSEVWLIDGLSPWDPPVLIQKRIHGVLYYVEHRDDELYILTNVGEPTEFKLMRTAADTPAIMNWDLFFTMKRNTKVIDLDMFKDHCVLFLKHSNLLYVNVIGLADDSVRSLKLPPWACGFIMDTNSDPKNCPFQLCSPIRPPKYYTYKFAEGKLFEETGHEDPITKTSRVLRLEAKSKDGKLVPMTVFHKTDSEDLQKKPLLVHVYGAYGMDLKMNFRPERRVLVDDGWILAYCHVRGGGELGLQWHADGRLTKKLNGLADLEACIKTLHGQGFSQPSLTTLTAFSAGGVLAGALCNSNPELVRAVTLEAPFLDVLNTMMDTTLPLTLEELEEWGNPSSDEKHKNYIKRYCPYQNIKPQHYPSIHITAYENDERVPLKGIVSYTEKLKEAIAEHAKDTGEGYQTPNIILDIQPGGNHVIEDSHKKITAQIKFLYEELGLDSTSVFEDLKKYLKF
Rin1 Abl inh = blocks binding of human Rin1 to Abl. TR-FRET Rin1/Abl binding, biochemical. inhibition, % at 7.35 µM. 0.4% of 360,000 active. AID 588664. P00519+Q13671; in the data active = inhibition above about 5%, passing the limit was not always enough
ALR H2O2 inh = blocks human ALR sulfhydryl oxidase activity. AID 485317. P55789. purified ALR, DTT oxidation, H2O2 HRP-luminol luminescence. 3.8% of 290,000 active. inhibition, % (concentration not given with the values);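 active = mean replicate inhibition above about 79%, with every replicate also reaching it, limit read from the data; inconclusive = only one of the two criteria met; inactive = mean below limit and not every replicate reaching it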
RBBP9 inh = blocks human serine hydrolase RBBP9; O75884; recombinant RBBP9, FP-Rh probe fluorescence polarization; inhibition, % at 7.94 µM; 0.2% of 220,000 active; AID 1515;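 active = inhibition above the campaign mean of all tested compounds plus 3 SD, cut at about 14% in these data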
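Test system: recombinant human RBBP9. Quantity: 2.5 µM RBBP9 dispensing solution, before mixing. Detection: FP readout at 525/598 nm. Reagent: Serine-hydrolase probe FP-Rh, 375 nM pre-mixing. Measure: % inhibition. Control set: DMSO-treated enzyme wells and wells lacking RBBP9. Buffer or medium: Tris-NaCl-Pluronic buffer, pH 8.0. Times: preincubation 30 min plus labeling 45 min at 25 °C.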
UBC9 SUMO inh = blocks human SUMOylation mediated by UBC9; P63279; HTRF SUMOylation assay, SAE1/SAE2 + UBC9, in vitro; inhibition, % at 35 µM; 0.36% of 290,000 active; AID 2006; in the data active = inhibition above about 50%, passing the limit was not always enough; inconclusive = no clear call, values can overlap the other calls
UBC13 inh = inhibitors of human UBC13 polyubiquitin chain formation. P61088. inhibition, % at 20 µM. 0.47% of 330,000 active. TR-FRET; in the data active = inhibition above about 45%, passing the limit was not always enough; inconclusive = no clear call, values can overlap the other calls
Casp3 UBC13 ctr = inhibits human caspase-3 in UBC13 counter-screen. 4% of 1,400 active. inhibition, % at 20 µM. shares compounds with UBC13 inh. Recombinant caspase-3, Caspase-Glo 3/7 luminescence, 60 min;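 active = mean inhibition across replicates above about 26%, limit read from the data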
UBC13 conf = confirmation of human UBC13 polyubiquitin inhibitors; shares compounds with UBC13 inh; UBC13 polyubiquitination, TR-FRET, biochemical; inhibition, % at 10 µM; 68% of 1,400 active; AID 488859; in the data active = inhibition above about 45%; inconclusive = no clear call, values can overlap the other calls
A number is an active result; . = inactive; ? = inconclusive; / = no result given.

SMILES	PREPL inh	Rin1 Abl inh	ALR H2O2 inh	RBBP9 inh	UBC9 SUMO inh	UBC13 inh	Casp3 UBC13 ctr	UBC13 conf
O=C(CCc1ccccc1)NNC(=O)c1ccccn1	.	.	.	.	.	50	.	64
CCOc1ccc(-c2[nH]ncc2Oc2cccc(OC)c2)c(O)c1	.	.	.	.	.	63.2	.	60.5
COc1ccc(OCc2nc3c4cc(OC)c(OC)cc4nc(=S)n3[nH]2)cc1	.	.	.	.	.	59	.	.
Cc1cc(C)c2sc(N(CCCN(C)C)C(=O)c3ccc(S(=O)(=O)N(C)C4CCCCC4)cc3)nc2c1	.	.	.	/	/	58	.	97
COc1ccc(C)c2sc(N(CCCN(C)C)C(=O)c3ccc(S(=O)(=O)N(C)C)cc3)nc12	.	.	.	.	.	49	.	54
CCCCC1(CC)SCC(=O)NC1=O (centres undefined)	/	.	/	/	/	/	/	/
COc1cc(C(C2C(=O)CC(C)(C)CC2=O)C2C(=O)CC(C)(C)CC2=O)ccc1O	.	.	.	/	.	.	/	/
COc1cc(C(CCN2CCCC2)c2c(OC)cc(OC)c3c(-c4ccccc4)cc(=O)oc23)cc(OC)c1OC (centres undefined)	.	.	/	/	.	46	.	.
COc1ccc(-c2cc(OC)c3c(C)oc(C)c3c(=O)c2)cc1OC	.	.	.	.	.	.	/	/
Cc1cc(SCC(=O)NC(=O)c2cccn2C)nc2ccccc12	.	.	.	.	.	56	.	68
O=C(CCNC(=O)c1ccccc1Cl)Nc1nc2ccccc2s1	.	.	.	.	.	80	.	101
COC(=O)c1ccc(CN2CCCC(CCC(=O)NCc3ccc(C)o3)C2)cc1 (centres undefined)	.	.	.	.	.	.	/	/
Cc1ccc(C(C(=O)NC(C)(C)C)N(Cc2ccccc2)C(=O)c2snc(C(N)=O)c2N)o1 (centres undefined)	.	.	.	.	.	71	.	66
CC1Sc2ccc(S(=O)(=O)CCC(=O)NC3CCCC(C)C3C)cc2NC1=O (centres undefined)	.	.	.	/	.	.	/	/
COc1ccc(N(CC(=O)NC2CCCCC2)C(=O)c2snc(C(N)=O)c2N)cc1	.	.	/	/	.	.	/	/
CN1CCN(CCCNC(=O)c2ccc(/C=C3\Oc4ccccc4N(Cc4ccccc4F)C3=O)cc2)CC1	.	.	.	/	.	45	.	52
COc1ccc(C(CCN2CCCC2)c2c(OC)cc(OC)c3c(-c4ccccc4)cc(=O)oc23)cc1 (centres undefined)	.	.	/	/	.	67	.	.
Cc1cc(=O)oc2cc(OCC(=O)Nc3ccccc3C(N)=O)c(Cl)cc12	.	.	.	/	.	.	/	/
COc1nc(-c2cccs2)cc(-c2ccc(C)cc2)c1C#N	.	.	.	.	.	.	/	/
CC(=O)Nc1ccc(C(=O)O)cc1	.	.	/	/	/	.	/	/
COc1cc(C(=O)Nc2cccc(S(=O)(=O)N3CCCC3)c2)cc(OC)c1C	.	.	.	.	.	75	.	70
CCCCCCNC(=O)N[C@@H](C(=O)NCCC[C@H]1CN2C(=NC[C@@H]2Cc2ccccc2)N1CCc1cccc(OC)c1)C(C)C	.	/	.	/	.	56.6	.	60.7
Cc1cc(-c2nnc(SCC(=O)Nc3nc(-c4ccc(Cl)cc4)cs3)o2)no1	.	.	99	.	.	49	.	.
COc1cccc(NC(=O)CSc2nc3ccccc3c(=O)n2CCCC(=O)NCCCN2CCOCC2)c1	.	.	/	.	.	61	.	79
CCCCCCOc1ccc(/C(C)=N/NC2=NCCN2)cc1[N+](=O)[O-]	.	.	.	.	.	93.7	.	97.8
SMILES	PREPL inh	Rin1 Abl inh	ALR H2O2 inh	RBBP9 inh	UBC9 SUMO inh	UBC13 inh	Casp3 UBC13 ctr	UBC13 conf
Cc1cccc(OCCCC(=O)NNC(=O)c2ccccn2)c1	.	.	.	/	/	75	.	.
C#CCOCCOCCOCCNc1nc(N2CCN(C(=O)[C@H]([C@@H](C)CC)n3cc([C@@H](N)Cc4ccc(O)cc4)nn3)CC2)nc(N2CCN(C(=O)[C@H]([C@@H](C)CC)n3cc([C@@H](N)CC(C)C)nn3)CC2)n1	.	.	.	.	.	68	.	.
COC(=O)CCCc1nc2ccccc2s1	.	.	.	.	.	.	/	/
Cc1ccn2c(C(=O)N/N=C/c3ccc(Cl)cc3)c(C)nc2c1	/	.	/	/	.	.	/	/
CC(C)=CCc1c(O)cc(O)c2c(=O)c(O[C@@H]3O[C@@H](C)[C@H](O)[C@@H](O)[C@H]3O)c(-c3ccc(O)cc3)oc12	.	.	/	/	/	86	.	78
COc1ccc(S(=O)(=O)N2CCCCCC2)cc1C(=O)N(C)Cc1ccc(OC)c(OC)c1OC	.	.	.	/	/	.	/	/
CCCCc1ccc(/C=C(\C#N)C(N)=S)s1	/	.	/	.	.	53	.	59
CC(C)(C)C1CCC(CN2C(Nc3ccccc3)=NC[C@@H]2Cc2ccccc2)CC1 (some centres undefined)	.	.	.	/	/	72	.	77
NC(=O)NC(CC(=O)NNC(=O)c1ccccn1)c1ccccc1Cl (centres undefined)	.	.	.	/	/	80	.	82
CC(=O)c1ccc(N2CCN(C(=O)CCC(=O)c3cccs3)CC2)cc1	.	.	/	.	.	.	/	/
O=C(N/N=C/c1ccc(F)cc1)c1ccc(OCc2ccccc2)cc1	.	.	/	.	.	.	/	/
CC(C)N=C(N)N=C(N)Nc1ccc(Cl)cc1	.	.	/	/	/	.	/	/
O=C1C2C3C=CC(C4CC34)C2C(=O)N1CCCCN1CCN(c2ccc(F)cc2)CC1 (centres undefined)	.	.	.	/	/	54	.	.
COc1ccc(C(=O)Nn2c(C)nc3ccccc3c2=O)cc1	.	.	.	/	.	81.7	.	84.0
COc1ccc(C2CC=C(C(C)=O)CN2S(=O)(=O)c2ccccc2)cc1 (centres undefined)	/	.	/	/	/	/	/	/
C/C(=C\C(=O)c1ccc(C)cc1)Nc1cccc(O)c1	.	.	.	.	.	.	/	/
COc1cc2nc(N(CCCN(C)C)C(=O)c3ccc(S(=O)(=O)N(C)C4CCCCC4)cc3)sc2cc1OC	.	.	.	/	/	.	/	/
O=C(NNC(=O)c1cccc2ccccc12)c1ccccc1O	.	.	.	/	.	.	/	/
Cc1ccc2sc(N3CCN(C(=O)C4=COCCO4)CC3)nc2c1C	.	.	.	/	/	.	/	/
O=C(CN1CCN(c2ccc(F)cc2)CC1)Nc1ccc(S(=O)(=O)N2CCOCC2)cc1	.	.	?	/	.	.	/	/

Screening results (PubChem)
